The subject of data set [1] is Mus musculus. Briefly: Anticonvulsant activity in mouse assessed as isoniazid-induced tonic seizures at 30 mg/kg, ip administered 30 mins before isoniazid challenge measured after 1 hr. It is filed as functional. The note with it: route intraperitoneal.
Data set [2] has as its system Mus musculus. Kind of data set: Anticonvulsant activity in mouse assessed as bicuculline-induced clonic seizures at 30 mg/kg, ip administered 30 mins before bicuculline challenge measured after 0.5 hrs. The class given is functional. The note with it: route intraperitoneal. The gist of the method:
(§1)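 Bicuculline 2.7 mg/kg sc, injected 15–45 min after preparation, given 30 min after 30 mg/kg i.p. test compound. Mice, 10 per group, were isolated and watched for at least 30 min for clonic and tonic seizures and lethality.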

The subject of data set [3] is Mus musculus. Kind of data set: Anticonvulsant activity in mouse assessed as pentylenetetrazole-induced tonic seizures at 30 mg/kg, ip administered 30 mins before pentylenetetrazole challenge measured after 0.5 hrs. It is filed as functional. Conditions: route intraperitoneal.
For data set [4], the system named is Mus musculus. Briefly: Anticonvulsant activity in mouse assessed as 3-mercaptopropionic acid-induced tonic seizures at 30 mg/kg, ip administered 30 mins before 3-mercaptopropionic acid challenge measured after 0.5 hrs. It is filed as functional. The note with it: route intraperitoneal. The gist of the method:
(§2)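 KunMing mice (18–22 g) in groups of 10 received the test agent, dissolved in DMSO, i.p. 30 min before challenge. The challenge was 3-mercaptopropionic acid, 60 mg/kg in saline, given s.c. Mice were then held in individual cages and observed for 0.5 h for seizures and death.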

Data set [5] concerns Mus musculus. Kind of data set: Anticonvulsant activity in mouse assessed as pentylenetetrazole-induced clonic seizures at 30 mg/kg, ip administered 30 mins before pentylenetetrazole challenge measured after 0.5 hrs. The class given is functional. Conditions: route intraperitoneal.
For data set [6], the species on record is Mus musculus. Kind of data set: Protective index, ratio of TD50 for mouse by rotarod test to ED50 for mouse by MES test. It is filed as functional. (In general: In the rotarod test animals must keep their balance on a rotating rod.)
Data set [7] concerns Mus musculus. Kind of data set: Anticonvulsant activity in mouse assessed as isoniazid-induced clonic seizures at 30 mg/kg, ip administered 30 mins before isoniazid challenge measured after 1 hr. The note with it: route intraperitoneal. The class given is functional.
In data set [8] the test system is Mus musculus. Kind of data set: Anticonvulsant activity in mouse assessed as thiosemicarbazide-induced tonic seizures at 30 mg/kg, ip administered 30 mins before thiosemicarbazide challenge measured after 2.5 hrs. The class given is functional. The note with it: route intraperitoneal. In a few lines: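 Mice (KunMing, 18–22 g, n = 10 per group) were pretreated i.p. with compound in DMSO. After 30 min, thiosemicarbazide was given at 50 mg/kg i.p. Animals were caged individually and observed for 2.5 h, and the number of clonic seizures, tonic seizures and deaths was recorded.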

Data set [9] deals with Mus musculus. Briefly: Anticonvulsant activity in mouse assessed as bicuculline-induced death at 30 mg/kg, ip administered 30 mins before bicuculline challenge measured after 0.5 hrs. It is filed as functional. Conditions: route intraperitoneal. In a few lines:
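Groups of 10 KunMing mice (18–22 g) were dosed i.p. with compound in DMSO. After 30 min they received bicuculline, 2.7 mg/kg s.c., injected within 15–45 min of preparation because of its instability. Mice were isolated and watched for at least 30 min, and clonic seizures, tonic seizures and lethality were recorded.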

The test system of data set [10] is Mus musculus. Briefly: Anticonvulsant activity in mouse assessed as bicuculline-induced tonic seizures at 30 mg/kg, ip administered 30 mins before bicuculline challenge measured after 0.5 hrs. The class given is functional. The note with it: route intraperitoneal. The gist of the method:
as §1

Data set [11] has as its system Mus musculus. Kind of data set: Anticonvulsant activity in mouse assessed as 3-mercaptopropionic acid-induced clonic seizures at 30 mg/kg, ip administered 30 mins before 3-mercaptopropionic acid challenge measured after 0.5 hrs. The class given is functional. The note with it: route intraperitoneal. In a few lines:
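Mice, 10 per group, dosed i.p. with 30 mg/kg. 30 min later they received 3-mercaptopropionic acid 60 mg/kg sc in saline. Each mouse was observed alone for 0.5 h for seizures.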

The subject of data set [12] is Mus musculus. Kind of data set: Anticonvulsant activity in mouse assessed as thiosemicarbazide-induced clonic seizures at 30 mg/kg, ip administered 30 mins before thiosemicarbazide challenge measured after 2.5 hrs. The class given is functional. Conditions: route intraperitoneal. In a few lines:
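Thiosemicarbazide challenge, 50 mg/kg i.p., given 30 min after 30 mg/kg i.p. test compound. Mice, 10 per group, were caged individually and observed for 2.5 h. Clonic and tonic seizures and lethality were recorded.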

Data set [13] concerns Mus musculus. Briefly: Anticonvulsant activity in mouse assessed as protection against maximal electroshock-induced seizures at 10 mg/kg, ip measured after 0.5 hrs. It is filed as functional, organism-based. The arrangement: dose 10 mg/kg.
The subject of data set [14] is Mus musculus. Kind of data set: Anticonvulsant activity in mouse assessed as protection against maximal electroshock-induced seizures at 100 mg/kg, ip measured after 4 hrs. The class given is functional, organism-based. The arrangement: dose 100 mg/kg. In a few lines: (§3)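 Phase-I MES screen in KunMing mice, 18–22 g. Compounds dissolved in DMSO and given i.p. at 30, 100 or 300 mg/kg. The MES test followed the NIH ADD protocol and was read at 0.5 h and 4 h after dosing. Six mice per group, scored as number protected/number tested.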
On the technique in general: The maximal electroshock test induces tonic seizures with an electrical stimulus.

The test system of data set [15] is Mus musculus. Briefly: Anticonvulsant activity in ip dosed mouse assessed as protection against maximal electroshock-induced seizures. The class given is functional. In a few lines:
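KunMing mice, 18–22 g, compounds in DMSO, given i.p. at a range of doses, groups of 10. MES test per NIH ADD program. Read-out was seizure protection, with at least three points in the 10–90% range.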

Data set [16] concerns Mus musculus. Kind of data set: Anticonvulsant activity in mouse assessed as protection against maximal electroshock-induced seizures at 100 mg/kg, ip measured after 0.5 hrs. It is filed as functional, organism-based. The arrangement: dose 100 mg/kg. In a few lines: as §3
The subject of data set [17] is Mus musculus. Briefly: Anticonvulsant activity in mouse assessed as protection against maximal electroshock-induced seizures at 300 mg/kg, ip measured after 4 hrs. The class given is functional, organism-based. Also on record: dose 300 mg/kg. The gist of the method:
as §3

Data set [18] has as its system Mus musculus. Briefly: Anticonvulsant activity in mouse assessed as protection against maximal electroshock-induced seizures at 30 mg/kg, ip measured after 4 hrs. It is filed as functional, organism-based. The arrangement: dose 30 mg/kg. In a few lines:
as §3

Data set [19] concerns Mus musculus. Kind of data set: Anticonvulsant activity in mouse assessed as 3-mercaptopropionic acid-induced death at 30 mg/kg, ip administered 30 mins before 3-mercaptopropionic acid challenge measured after 0.5 hrs. It is filed as functional. Conditions: route intraperitoneal. In a few lines:
as §2

Data set [20] in a line: Neurotoxicity in ip dosed mouse assessed as time spent on rotarod by rotarod test. It is filed as toxicity, organism-based. Conditions: in vivo. The gist of the method:
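Rotarod neurotoxicity in KunMing mice, 18–22 g, compounds in DMSO given i.p. Mice were pretrained on a 3.2 cm diameter rod at 10 rpm. Toxicity was defined as failure to stay on the rod for at least 1 min in each trial.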

The subject of data set [21] is Mus musculus. Briefly: Anticonvulsant activity in mouse assessed as protection against maximal electroshock-induced seizures at 10 mg/kg, ip measured after 4 hrs. The class given is functional, organism-based. Also on record: dose 10 mg/kg.
Data set [22] has as its system Mus musculus. Briefly: Anticonvulsant activity in mouse assessed as protection against maximal electroshock-induced seizures at 30 mg/kg, ip measured after 0.5 hrs. It is filed as functional, organism-based. Also on record: dose 30 mg/kg. In a few lines:
as §3

SMILES strings stand for the structures. Active and inactive are the calls of the source.

On to `NC(=O)N1c2ccccc2C=Cc2ccccc21` [CARBAMAZEPINE], for which the Activity stood at 0% with Mus musculus [1]; 100% in the data set on Mus musculus [2]; 0% in the data set on Mus musculus [3]; 0% with Mus musculus [4]; 100% with Mus musculus [5]; 60% in the data set with Mus musculus [7]. The Activity is given as 0% with Mus musculus [8]; 20% in the data set with Mus musculus [9]; 0% in the data set with Mus musculus [10]; 100% with Mus musculus [11]; 100% in the data set with Mus musculus [12]. In addition, the PI in the data set filed under Mus musculus [6] worked out at 6.4.
The ED50 is the dose that gives a 50% effect, or the effect in half of the subjects. One may read the TD50 as the dose at which the toxic effect under study appears in half of the subjects. With `CCCCCCCOc1ccc2c(c1)-c1nncn1CCO2`, the Activity amounted to 0% with Mus musculus [1]; 100% with Mus musculus [2]; 0% with Mus musculus [3]; 0% in the data set on Mus musculus [4]; 80% with Mus musculus [5]; 0% in the data set with Mus musculus [7]. Moreover, the Activity with Mus musculus [8] was 30%; in the data set on Mus musculus [19], 20%; with Mus musculus [10] it was 0%; in the data set on Mus musculus [11] it was 100%; in the data set with Mus musculus [12], 100%. Besides, the result with Mus musculus [13], with Mus musculus [16] and in the data set on Mus musculus [22] was Active. The outcome in the data set on Mus musculus [14], in the data set with Mus musculus [17], in the data set with Mus musculus [18] and with Mus musculus [21] was inactive. In addition, the PI in the data set listed under Mus musculus [6] came to 9.5. Besides, in the data set with Mus musculus [15], the median effective dose (ED50) amounted to 6.9 mg/kg. Moreover, the TD50 in data set [20] was determined as 65.7 mg/kg.

The values are drawn from ChEMBL document CHEMBL1177876, “Design and synthesis of 10-alkoxy-5, 6-dihydro-triazolo[4,3-d]benzo[f][1,4]oxazepine derivatives with anticonvulsant activity” (Eur J Med Chem, 2010).
